# hERG protect: hERG (human) protection from proarrhythmic block. Q12809. activation (rescue from dofetilide block), less the hit threshold, % at 10 µM. CHO-hERG, FluxOR thallium flux, dofetilide IC70 present. 310,000 compounds, 0.51% hits;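 active = activation above the mean of controls blocked by dofetilide plus 5 SD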;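 note: thallium influx through hERG after potassium depolarization seen as dye fluorescence rise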
# KCC2 mod: modulators of human KCC2 chloride dependent transport; Q9H2X9; KCC2 cells, thallium flux FluoZin-2 fluorescence; B-score of Tl+ flux slope (higher = more flux/activation; lower = inhibition) at 10 µM; 190,000 compounds, 2.2% hits;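 active = thallium flux slope and its plate-corrected score both differing from the plate sample mean at a set confidence after two filtering rounds, in either direction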;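 note: slope of fluorescence scaled to starting intensity during 10 to 20 s after thallium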
# KCNK9 block: human KCNK9 channel inhibition | AID 488922 | Q9NPC2 | 310,000 compounds, 1.2% hits | HEK293 KCNK9, FluxOR thallium flux fluorescence; stronger effect = lower value | B-score at 10 µM;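 active = ratio B-score over 3 SD below the library mean, with starting fluorescence within 5 SD of its mean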;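 note: negative B-score means less thallium flux so channel inhibition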
# Target sequence (Q9NPC2 whole entry, looked up): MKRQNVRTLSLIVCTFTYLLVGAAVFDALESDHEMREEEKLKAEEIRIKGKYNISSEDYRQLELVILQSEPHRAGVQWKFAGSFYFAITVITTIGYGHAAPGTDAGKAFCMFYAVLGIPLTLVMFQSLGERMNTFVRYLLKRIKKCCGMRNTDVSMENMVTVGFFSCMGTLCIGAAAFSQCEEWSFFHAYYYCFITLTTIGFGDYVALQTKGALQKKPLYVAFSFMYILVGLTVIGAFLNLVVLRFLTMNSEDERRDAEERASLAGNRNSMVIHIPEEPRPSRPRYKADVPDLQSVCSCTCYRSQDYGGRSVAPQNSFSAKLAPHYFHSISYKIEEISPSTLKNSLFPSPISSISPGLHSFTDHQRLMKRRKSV
# KCNK3 inh: human KCNK3 channel inhibition, primary screen. AID 602410. CHO-KCNK3 thallium flux, FluxOR fluorescence; stronger effect = lower value. 340,000 compounds, 0.84% hits. O14649. B-score at 10 µM;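 active = B-score under library mean minus 4 SD, starting fluorescence ratio at most library mean plus 5 SD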;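 note: more negative B-score means stronger inhibition of thallium flux through KCNK3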
# KCNQ1 pot: potentiators or activators of human KCNQ1 potassium channel; AID 2648; 310,000 compounds, 0.35% hits; B-score at 10 µM; P51787; CHO-K1 KCNQ1, thallium flux FluxOR fluorescence; stronger effect = higher value;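 active = fluorescence ratio B-score, a plate-corrected score, at least three library SD, with initial intensity B-score within 5 SD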
#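 assay system = CHO-K1 cells stably expressing KCNQ1 | medium = assay buffer, equal DMSO in all wells | timing = 37 °C overnight plating, 90-min dark dye load, 20-min compound pretreatment | measured by = kinetic FluxOR thallium fluorescence, 10-s 1-Hz baseline, 110-s post-stimulus read | measure = fluorescence change relative to baseline, converted to B score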
# KCNQ1 inh: inhibitors of human KCNQ1 potassium channel | CHO-K1 KCNQ1, FluxOR thallium flux fluorescence; stronger effect = higher value | 310,000 compounds, 1.3% hits | AID 2642 | B-score at 10 µM | P51787;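 active = compounds whose thallium flux B-score, printed positive for inhibition, exceeds three library SD while starting fluorescence stays within three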;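 note: channel opened by potassium depolarization with thallium stimulus after 20 min compound exposure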
# KCNK9 block conf: confirmation of human KCNK9 potassium channel inhibitors | shares compounds with KCNK9 block | AID 492992 | 4,900 compounds, 43% hits | inhibition, % at 10 µM | HEK293 KCNK9 cells, FluxOR thallium flux fluorescence;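 active = thallium signal inhibited by more than 5 SD of the compound-free buffer control wells, on both duplicate plates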;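 note: 0% = assay buffer control wells without compound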
# Kir2-1 spec: tests whether KCNK9 modulators also affect mouse Kir2.1. shares compounds with KCNK9 block. Kir2.1 cells, FluxOR thallium flux fluorescence. inhibition, % at 10 µM. 4,900 compounds, 4% hits. AID 492993;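 active = thallium signal drop more than 5 SD beyond the mean of the no-compound control wells, seen in both duplicate plates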;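 note: signal is fluorescence rise after thallium addition divided by baseline fluorescence; plate controls were assay buffer only for no effect and full block by chlorpromazine control for full effect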
# HEK293 Tl ctr: non-induced cell nonspecific activity of KCNK9 modulators; shares compounds with KCNK9 block; non-induced KCNK9-HEK293, FluxOR thallium flux; inhibition, % at 10 µM; 4,900 compounds, 40% hits;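 active = thallium signal drop beyond 5 SD of the untreated control mean, on both duplicate plates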;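 note: plate controls were buffer only IC0 wells for no effect and SID17386958 at its maximal inhibitory level for full effect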
# The depositor's hits bear a star; i = inactive; nt = not tested or not shown. A selection: hits, their analogues and other compounds. The true share with any hit is near 4.1%.
SMILES,hERG protect,KCC2 mod,KCNK9 block,KCNK3 inh,KCNQ1 pot,KCNQ1 inh,KCNK9 block conf,Kir2-1 spec,HEK293 Tl ctr
O=C(c1ccc(Cl)c(S(=O)(=O)N2CCCCCC2)c1)N1CCCC(C(F)(F)F)C1 (stereo not drawn),-9,nt,i,i,i,i,i,i,i
c1ccc(Nc2nc(N3CCCC3)nc(N3CCCC3)n2)cc1,-13,1,i,i,i,i,nt,nt,nt
Fc1ccccc1C1c2cccn2CCN1C(=S)Nc1cccc(Br)c1 (stereo not drawn),-8,0.5,-11*,i,i,i,36%*,i,48%*
COc1cc(C2SCC(=O)N2c2nnc(C34CC5CC(CC(C5)C3)C4)s2)cc(OC)c1OC (stereo not drawn),-6,nt,i,i,i,i,i,i,i
CCOC(=O)c1ccccc1NC(=O)N1CCn2c(C)ccc2C1CC (stereo not drawn),-14,-1.7,i,i,i,i,nt,nt,nt
O=C(COc1ccccc1)Nc1ccc(S(=O)(=O)NCc2ccco2)cc1,-5,-2.4,i,i,i,i,nt,nt,nt
O=c1oc2ccccc2c(O)c1Cc1cc(Cl)c2cccnc2c1O,-5,2.8,i,i,i,i,i,i,i
COc1cccc(CN(C)C(=O)c2cccc(S(=O)(=O)Nc3cccc(C)c3)c2)c1OC,nt,nt,nt,i,nt,nt,nt,nt,nt
O=C(c1ccc(F)c(S(=O)(=O)N2CCOCC2)c1)N1CCc2ccccc21,-6,nt,i,i,i,i,i,i,i
CC(C)(C)C1CCc2onc(C(=O)NCc3ccc(F)cc3)c2C1 (stereo not drawn),-9,-0.66,i,i,i,i,i,i,i
COCCN(Cc1cc2cc(C)cc(C)c2nc1Cl)C(=O)Nc1ccccc1,-5,nt,i,i,i,i,nt,nt,nt
Cc1ccc(/C=N/Nc2nc(C(C)(C)C)cs2)o1,10*,-0.17,i,i,18*,i,i,i,i
O=C(Oc1ccccc1)c1cccc2cccc(C(=O)Oc3ccccc3)c12,-8,-1.1,-9.2*,i,i,i,42%*,i,26%*
O=C(O)c1cc(S(=O)(=O)N2CCCCC2)ccc1N1CCOCC1,nt,nt,nt,i,nt,nt,nt,nt,nt
CN(C)S(=O)(=O)c1ccc(N2CCCC2)c(C(=O)NC2CCCCC2)c1,-13,nt,i,i,i,i,i,i,i
Cc1ccc(-c2nn(C(C)(C)C)c3ncnc(NS(=O)(=O)c4ccc([N+](=O)[O-])cc4)c23)cc1,-11,-0.089,i,i,i,i,i,i,i
COn1c(SCc2ccc(Cl)cc2)nc2ccccc2c1=O,-21,0.46,-18*,i,i,i,66%*,i,34%*
Cn1c(=O)c2c(SCc3ccccn3)nc(CC(C)(C)C)nc2n(C)c1=O,-19,nt,i,i,i,i,i,i,i
CCN(CC)CCOCCn1c(C)ccc1C,nt,nt,nt,i,nt,nt,nt,nt,nt
CCOc1ccccc1C(=O)Nc1cc(Cl)ccc1O,-12,-0.07,-12*,i,i,i,52%*,i,36%*
O=[N+]([O-])c1ccccc1NCCNc1ncc(C(F)(F)F)cc1Cl,-2,nt,i,i,i,i,nt,nt,nt
CC(c1ccco1)N(C(=O)CSc1ccc(Br)cc1)c1ccccn1 (stereo not drawn),-15,-1.2,-8.9*,-9.8*,i,i,i,37%*,38%*
CCOc1ccc2nc(SCC(=O)NC(=O)NCc3ccco3)[nH]c2c1,-11,1.5,i,i,i,i,i,i,i
Cn1nnnc1SCC(=O)Nc1ncc(C(F)(F)F)cc1Cl,nt,nt,nt,i,nt,nt,nt,nt,nt
CCCN(CC(=O)Nc1ccccc1C)C(=O)C1CC(=O)N(c2cccc(C)c2C)C1 (stereo not drawn),-14,nt,i,i,i,i,nt,nt,nt
SMILES,hERG protect,KCC2 mod,KCNK9 block,KCNK3 inh,KCNQ1 pot,KCNQ1 inh,KCNK9 block conf,Kir2-1 spec,HEK293 Tl ctr
Cc1cc(C)c(S(=O)(=O)c2ccccc2C)c(OCC(C)(C)C)n1,-8,nt,-10*,i,i,i,44%*,i,53%*
Fc1ccccc1N1CCN(C2CCCN(Cc3ccccc3C(F)(F)F)C2)CC1 (stereo not drawn),-13,nt,i,i,i,i,i,i,i
CCOc1ccccc1N1CCN(C(=O)C2c3ccccc3Oc3ccccc32)CC1,-9,0.022,-12*,-9.3*,i,i,45%*,i,36%*
COc1ccc(C(=O)C2CCCN(C(=O)CCc3ccccn3)C2)c(C)c1 (stereo not drawn),-8,0.049,i,i,i,i,i,i,i
COCCn1nnnc1C(c1cccs1)N1CCN(c2nc3ccccc3s2)CC1 (stereo not drawn),-8,nt,i,i,i,i,nt,nt,nt
COc1ccc(CCCc2nnc(SCC(=O)Nc3cc(C)ccc3C)o2)cc1,1,0.34,i,i,i,i,i,i,i
CC(C)NC(=O)N(C)C[C@H]1Oc2ccc(NS(=O)(=O)c3ccccc3)cc2C(=O)N([C@H](C)CO)C[C@@H]1C,nt,nt,nt,i,nt,nt,nt,nt,nt
Fc1cccc(CSc2ncnc3c2ncn3C2CCCCO2)c1 (stereo not drawn),nt,nt,nt,i,nt,nt,nt,nt,nt
Cc1cccc(CN2CCN(c3ncccn3)CC2)c1,2,nt,i,i,i,i,nt,nt,nt
Cc1[nH]c(=O)c(C#N)c2c1CCCC2,-7,-0.034,i,i,i,i,nt,nt,nt
Cc1cc(C)n2nc(SCC(=O)NC(=O)c3ccccc3)nc2n1,nt,nt,nt,i,nt,nt,nt,nt,nt
Cc1cc(C)cc(-n2c(C)cc(/C=N/NC(=O)c3ccncc3)c2C)c1,-13,0.74,i,i,i,i,nt,nt,nt
Cc1c(Nc2scc(-c3ccccc3)[n+]2-c2ccccc2)c(=O)n(-c2ccccc2)n1C,-21,-0.18,i,i,i,i,nt,nt,nt
COc1ccccc1N(CC(=O)NC1CCCC1)C(=O)CCC(=O)Nc1ccccn1,-2,nt,i,i,i,i,nt,nt,nt
